High-throughput results: PubChem BioAssay, several laboratories
Rows were chosen to be rich in hits. Some 1.7% of all compounds tested hit in one or more screens of this group.
IMP-1 inh: IMP-1 metallo-beta-lactamase inhibitors, primary screen, biochemical, epi-absorbance readout, Pseudomonas aeruginosa enzyme | actives 0.45% (n = 290,000) | metallo-beta-lactamase IMP-1 (Pseudomonas aeruginosa) | purified IMP-1, nitrocefin hydrolysis, epi-absorbance fluorescence | inhibition, % at 5.6 µM | AID 1556, 2009;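 active means inhibition above the mean plus 3 SD of all compounds in the same screening run, cut at about 4.5% in these data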;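 further: 0% = IMP-1 with DMSO and 100% = DMSO wells lacking enzyme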
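assay system = purified recombinant IMP-1 metallo-beta-lactamase enzyme | schedule = 15 min preincubation plus 25 min reaction at 25 °C | signal = Epi-absorbance fluorescence, 480 nm excitation, 530 nm emission | read-out basis = percent inhibition from optical density relative to buffer-blank wells | controls = IMP-1 with DMSO as 0%, enzyme-free DMSO as 100%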
procasp3 activ: activators of human procaspase-3 D3A mutant, primary screen, biochemical, absorbance, PC-3 D3A mutant, single concentration; Caspase-3 (Homo sapiens), P42574; recombinant procaspase-3 D3A, Ac-DEVD-pNA absorbance 405 nm; activation, % at 8.5 µM; actives 0.11% (n = 330,000);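 active means activation above the mean of all tested compounds plus 3 SD, cut at about 21% in these data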;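 further: 0% = DMSO alone and 100% = DMSO wells spiked with extra 5 µM PC-3 D3A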
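Test system: Procaspase-3 D3A mutant, all three cleavage aspartates alanine | Dosing: Single dose, 8.5 µM nominal compound, 0.8% DMSO | Schedule: 1 h preincubation, 2 h reaction | Technique: 405 nm absorbance of p-nitroaniline, reads at 0 and 120 min | Repeats: One well per compound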
Neddylation inh: inhibitors of cullin neddylation, primary screen, biochemical, TR-FRET, uHTS, NAE and Ubc12; NEDD8-conjugating enzyme Ubc12 (Homo sapiens) + NEDD8-activating enzyme E1 regulatory …; calls only at 25 µM; actives 0.58% (n = 360,000); AID 651699, 2012; in the data active means inhibition above about 36%
proCasp7 act: procaspase-7 activators, primary screen, counter-screen for procaspase-3 activator project, biochemical, absorbance, HTS, human | Caspase-7 (Homo sapiens), P55210 | recombinant procaspase-7, Ac-DEVD-pNA absorbance 405 nm; D23A/D198A/D206A triple mutant, cannot self-cleave; scale: DMSO 0, 5 µM enzyme 100 | activation, % at 8.5 µM | actives 0.093% (n = 330,000);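 active means percent activation above the screen-wide mean plus 3 SD, cut at about 25% in these data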
Target sequence (P55210 whole entry D23A/D198A/D206A): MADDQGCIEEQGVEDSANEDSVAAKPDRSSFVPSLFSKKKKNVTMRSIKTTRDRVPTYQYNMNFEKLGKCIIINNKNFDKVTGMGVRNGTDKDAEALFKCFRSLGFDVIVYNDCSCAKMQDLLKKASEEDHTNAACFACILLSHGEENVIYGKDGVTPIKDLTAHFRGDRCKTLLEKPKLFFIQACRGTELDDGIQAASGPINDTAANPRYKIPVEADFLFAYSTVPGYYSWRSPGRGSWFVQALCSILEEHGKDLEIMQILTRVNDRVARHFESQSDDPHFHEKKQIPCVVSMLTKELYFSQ
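Assay system – Uncleavable procaspase-7 mutant enzyme · Quantity – 2 µM procaspase-7 mutant as dispensed · Times – 1 h preincubation, 2 h reaction · Dosing – single nominal 8.5 µM compound dose, 0.8% DMSO final · Buffer or medium – Zinc-free 50 mM HEPES buffer, pH 7.4, with NaCl and Triton X-100 · Detection – Epi-absorbance of released pNA at 405 nm, two timepoints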
VIM-2 inh: VIM-2 metallo-beta-lactamase inhibitors, primary screen, biochemical, epi-absorbance readout, Pseudomonas aeruginosa enzyme; purified VIM-2, nitrocefin hydrolysis, epi-absorbance fluorescence; inhibition, % at 5.6 µM; actives 0.89% (n = 290,000); AID 1527, 2009;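 active means inhibition above the mean of all tested compounds plus 3 SD, cutoff set per screening run, cut at about 7.5% in these data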;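 further: red hydrolysis product quenches plate fluorescence so inhibitors raise well fluorescence; 0% = enzyme with DMSO and 100% = DMSO without enzyme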
PolyA inh: polyadenylation inhibitors in yeast reporter cells, primary screen, luminescence, S. cerevisiae; S. cerevisiae SKY197-pL101 polyadenylation reporter, beta-gal luminescence; efflux-impaired pdr1/pdr3 knockout yeast; score 100 = 6 SD above DMSO; activity score, % at 12 µM; actives 0.02% (n = 300,000); AID 1875, 2009;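 active means lowest replicate activity score at least 50, where 100 means six control SD above control mean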;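 further: yeast exposed to compound for 9 h at 30 °C; higher score means more reporter readthrough which indicates perturbed polyadenylation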
Neddyl inh conf: blockade of NEDD8 conjugation to cullin – biochemical, TR-FRET, single concentration, confirmation. TR-FRET cullin neddylation biochemical assay. shares compounds with Neddylation inh. actives 13% (n = 1,800). calls only at 25 µM. AID 652217, 2013; in the data active means inhibition above about 40%;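 further: neddylation substrate is the cullin 1 ring ligase complex with SKP2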
An asterisk follows results filed as active; i = inactive; · = not tested or not shown; + = active, no number.

SMILES	IMP-1 inh	procasp3 activ	Neddylation inh	proCasp7 act	VIM-2 inh	PolyA inh	Neddyl inh conf
Cc1ccc(S(=O)(=O)Nc2c(NC3CCCCC3)c3ccccc3oc2=O)cc1C	-2	0	+	-14	-1	-5	·
Cc1ccc(S(=O)(=O)Nc2nc3ccccc3nc2NCC2CCCO2)cc1C (stereo unspecified)	-3	0	+	2	0	19	i
CCOc1ccc2[nH]c(=O)c(CN(CCO)C(=O)CC)cc2c1	-5	-2	+	-3	-2	20	+
COc1ccc(CCNC(=O)C2CC(=O)N(c3ccccc3)C2)cc1OC (stereo unspecified)	-2	-1	i	-1	-2	8	·
CCCN1CCN(C(c2cc3cc(OCC)ccc3[nH]c2=O)c2nnnn2C2CCCCC2)CC1 (stereo unspecified)	-2	6	+	-3	-2	6	·
O=c1[nH]cnc2sc(-c3ccccc3)cc12	-3	1	i	0	-1	-25	·
Cc1ccc(C(=O)c2oc3ccccc3c2NC(=O)c2cc(-c3cc(C)ccc3O)n[nH]2)cc1	-1	-11	+	-19	1	-7	i
CCOC(=O)Nc1sc(NS(=O)(=O)c2ccc(C)cc2)nc1C	-1	-7	i	-11	-2	-14	·
Cc1ccc(NC(=O)c2ccc(OC(=S)N3CCOCC3)cc2)cc1	-3	1	+	0	-2	-9	i
Cn1ccnc1SCC(=O)NC1CCCCC1	0	-3	i	5	2	5	·
Cc1nc2nc(COc3ccccc3)[nH]n2c(=O)c1Cl	-3	1	i	7	-3	-2	·
Cc1nc(CC(=O)c2ccc(O)c(C)c2O)cs1	-3	6	i	-2	0	-5	·
COc1cc(/C=C/C(=O)N(C)CC(=O)Nc2ccccc2SC)cc(OC)c1OC	·	2	+	12	·	·	i
CN=C1c2cc3cc(OC)ccc3n2CCN1Cc1ccccc1	-2	·	+	·	0	10	i
CCCCCOC(=O)C1[C@H]2C(=O)N(Cc3cccs3)C[C@]23C=C[C@H]1O3 (stereo partly specified)	-3	-3	i	-3	0	-3	·
N=c1c(C(=O)NCc2ccco2)cc2c(=O)n3ccccc3nc2n1CC1CCCO1 (stereo unspecified)	-1	-11	·	-13	-2	8	·
COc1ccc(-c2nc3ccccc3c(=O)n2NC(=O)Cc2ccccc2)cc1	-4	-1	i	-5	-3	11	·
Cc1ccc(C(C)C)cc1OCC(=O)NCCCn1ccnc1	·	-8	i	4	·	·	·
CCOc1ccc(N(CC(=O)Nc2ccc(C)c(F)c2)C2=NC3CS(=O)(=O)CC3S2)cc1 (stereo unspecified)	-1	1	i	7	-1	10	·
CSc1ccccc1NC(=S)N/N=C/c1cccn1Cc1ccc(F)cc1	-1	-7	+	-10	-3	5	i
O=C(Nc1ccc(-n2cnnn2)cc1)c1cn2ccccc2n1	-2	-4	+	7	-2	1	i
Cc1oc2c(C)c3oc(=O)c(CCC(=O)NCCN4CCOCC4)c(C)c3cc2c1C	-1	1	·	-9	5	4	·
